From PubChem BioAssay
PP5 inh – inhibitors of human protein phosphatase 5 (PP5). P53041. purified PP5c, OMFP substrate fluorescence. inhibition, % at 6.7 µM. actives 0.18% (n = 320,000). AID 1987;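 active = inhibition above the campaign's mean inhibition across all tested compounds plus 3 SD, cut at about 9.5% in these data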;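 also: 0% = DMSO only and 100% = 100 µM cantharidin control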
Target sequence (P53041 whole entry, looked up): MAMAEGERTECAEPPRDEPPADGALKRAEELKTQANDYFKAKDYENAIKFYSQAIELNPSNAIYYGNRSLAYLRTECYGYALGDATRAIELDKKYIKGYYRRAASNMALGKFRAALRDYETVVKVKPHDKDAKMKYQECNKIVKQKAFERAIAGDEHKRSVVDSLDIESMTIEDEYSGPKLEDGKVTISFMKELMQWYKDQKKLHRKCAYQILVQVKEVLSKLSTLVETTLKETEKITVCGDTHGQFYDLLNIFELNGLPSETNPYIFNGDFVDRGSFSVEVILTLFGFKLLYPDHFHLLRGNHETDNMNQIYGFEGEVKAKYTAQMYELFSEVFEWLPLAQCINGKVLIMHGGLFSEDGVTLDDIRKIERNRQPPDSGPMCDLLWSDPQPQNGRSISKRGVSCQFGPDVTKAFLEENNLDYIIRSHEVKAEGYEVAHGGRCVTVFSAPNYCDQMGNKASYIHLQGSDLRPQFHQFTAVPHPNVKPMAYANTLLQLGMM
HCV NS3 hel inh – blocks Hepatitis C virus NS3 helicase unwinding; NS3 helicase DNA unwinding, Cy5 molecular beacon fluorescence; inhibition, % at 10.9 µM; actives 0.56% (n = 290,000); AID 1800;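 active = inhibition above the mean of all tested compounds plus 3 SD, set per campaign, cut at about 35% in these data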;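 also: 0% = DMSO wells and 100% = thioflavine S control wells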
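Test system: hepatitis C virus NS3 helicase domain fragment enzyme. Also added: annealed dual-labelled DNA beacon duplex, ATP-started. Timing: 60 min unwinding reaction at 25 °C after ATP addition. Technique: Cy5 fluorescence. Measure: % inhibition of unwinding.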
PP1 inh – blocks human PP1-alpha phosphatase, a PP5 counter-screen; P62136; purified PP1alpha, OMFP fluorescence; inhibition, % at 6.7 µM; actives 0.9% (n = 320,000);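 active = inhibition above the mean inhibition of all tested compounds plus 3 SD, computed separately for each screening campaign, cut at about 15% in these data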
DNA FID counter – displaces DNA intercalator in HCV helicase counter-screen | AID 1845 | DNA fluorescent intercalator displacement, fluorescence | actives 0.17% (n = 290,000) | inhibition, % at 7.9 µM; in the data active = inhibition above about 37%;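 also: 0% = vehicle and 100% = reference compound; higher means more ethidium bromide displaced from hairpin DNA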
HIF act – HIF pathway transcriptional activation; U2OS HRE-luciferase reporter, luminescence; normalized: DMSO 0%, desferrioxamine 100%; activation, % at 7.5 µM (by protocol); actives 0.32% (n = 300,000);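 active = mean activation of at least 10% of the iron chelator positive control signal, with at least half of replicates also reaching 10%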
PP5 conf – confirmation of human PP5 phosphatase inhibitors | shares compounds with PP5 inh | Purified PP5, fluorogenic phosphatase substrate, fluorescence | inhibition, % at 6.7 µM | actives 22% (n = 460); in the data active = inhibition above about 9.5%
PP1 counter 3x – counter-screen for PP5 inhibitors: human PP1 phosphatase inhibition; shares compounds with PP5 inh; PP1 enzyme, fluorescent phosphatase substrate; inhibition, % at 6.7 µM; actives 4% (n = 460); AID 2355; in the data active = inhibition above about 16%
Numbers without * were called inactive; . = no result shown. Sampled rows, rich in hits. Any-hit rate of the full collection: about 1.9%.

SMILES | PP5 inh | HCV NS3 hel inh | PP1 inh | DNA FID counter | HIF act | PP5 conf | PP1 counter 3x
COc1cc(Br)c(C(=O)c2nccc3cc(OC)c(OC)cc23)cc1OC | 14* | -4 | -3 | 4 | 0 | 43* | 6
CCOc1ccc(N=C/C=C/c2ccccc2)c(O)c1 | 9.9* | 1 | 7 | -8 | 0 | 1 | 0
O=C(COc1ccc2c3c(c(=O)oc2c1)CCC3)NCc1cccnc1 | -4 | 5 | -2 | -32 | 0 | . | .
CCOC(=O)N1CCC(NC(=O)c2cc3c(=O)[nH]c4ccccc4c3n2C)CC1 | 1 | 2 | 2 | -23 | -1 | . | .
O=C(NC1CCCCC1)N1CCC(n2c(=O)[nH]c3ccccc32)CC1 | 19* | . | 11 | . | 0 | -2 | -1
CCC(Oc1ccccc1)C(=O)O/N=C(\N)c1ccc(OC)c(OC)c1 (stereo not given) | 2 | -9 | -6 | -28 | 0 | . | .
COc1ccc(C2=NOC(C)(c3nnc(-c4ccccc4)o3)C2)cc1 (stereo not given) | 2 | . | 1 | . | -1 | . | .
O=C(/C=C/c1ccco1)NC(=S)Nc1ccccc1N1CCOCC1 | 9.7* | 0 | -1 | -14 | 0 | 0 | 1
COc1ccc(CNC(=O)C(=O)NCC2OCCN2S(=O)(=O)c2ccc(OC)c(OC)c2)cc1 (stereo not given) | -1 | -6 | 2 | -37 | 0 | . | .
COc1ccc(C(C)=O)cc1CSCc1cc(C(C)=O)ccc1OC | 1 | -10 | 0 | -37 | 0 | . | .
CC(=O)Nc1ccc(N=Cc2c(O)c(C(=O)Nc3ccccc3)cc3ccccc23)cc1 | 2 | 7 | -3 | 1 | 0 | . | .
O=C1CCC([N+](=O)[O-])C(c2ccccc2C(F)(F)F)N1 (stereo not given) | -1 | -2 | -4 | -1 | 0 | . | .
CCc1ccc(NC(=O)CN(CC(=O)Nc2ccc(CC)cc2)CC(C)O)cc1 (stereo not given) | 11* | -6 | 6 | -30 | -23 | 8 | 5
O=C(C1CCC(CNS(=O)(=O)c2ccccc2)CC1)N1CCCCC1 (stereo not given) | 9.9* | 2 | 2 | -33 | -10 | -4 | -5
CC(C)(C)NC(=O)CSc1nc2cccnc2n1C1CCCCC1 | 14* | 2 | -1 | -38 | -1 | 0 | 1
COc1ccc(NC(=O)/C(Cl)=C(/Cl)S(=O)Cc2ccc(Cl)cc2)cn1 (stereo not given) | . | -12 | . | -16 | . | . | .
O=C(Nc1cccc2ncccc12)c1ccc(-c2ccc(Br)cc2)o1 | 13* | -5 | -1 | -20 | 0 | -2 | -2
COC(=O)C1=C(CSc2nccn2C)NC(=O)NC1c1cc(C)ccc1C (stereo not given) | 9.9* | -6 | -4 | -10 | 0 | -4 | -4
O=S(=O)(c1ccc(OC(F)(F)F)cc1)N1CCC(O)(c2cccc(C(F)(F)F)c2)CC1 | 11* | -1 | 12 | -18 | 2 | 7 | 8
COCc1cc(CN2CCN(C)CC2)c(O)c2ncccc12 | 0 | -5 | 2 | -5 | 0 | . | .
C[N+](C)(C)C(Cc1c[nH]c2ccccc12)C(=O)[O-] (stereo not given) | . | . | . | . | 0 | . | .
COc1cccc(N=CC2=C(O)CCCC2=O)c1 | -1 | 1 | -3 | -4 | 1 | . | .
COC(=O)CCC(=O)OC1(C)C(=O)C=C2C=C(C3CC3)N(CCc3ccccn3)C=C2C1=O (stereo not given) | 11* | . | 2 | . | -1 | 42* | 19*
O=C(CNS(=O)(=O)c1ccccc1)NCC(=O)N1CCCCC1 | 2 | 12 | -4 | 1 | -1 | . | .
COc1cc(C(C)=O)ccc1COc1ccc(C(=O)O)cc1OC | 11* | 2 | -1 | -5 | 0 | -1 | -1
SMILES | PP5 inh | HCV NS3 hel inh | PP1 inh | DNA FID counter | HIF act | PP5 conf | PP1 counter 3x
Cc1ccc(-c2nnc(SCC(=O)N/N=C/c3ccccc3C(=O)O)n2-c2ccc(C)cc2)cc1 | 1 | 16 | 3 | -45 | -1 | . | .
O=C(Nc1ccc(NC(=O)c2ccc(Cl)cc2Cl)cc1)c1ccc2c(c1)OCO2 | 4 | -2 | -1 | 0 | 0 | . | .
Cn1cc(CN2CCC(C(=O)Nc3ccc(Oc4ccccc4F)cc3)CC2)cn1 | 0 | -14 | -5 | 17 | 0 | . | .
O=C1CCCC2=C1C1(O)C(=O)c3ccccc3C1(O)O2 (stereo not given) | 17* | 0 | 10 | 1 | -1 | 45* | 3
CC(C)COC(=O)N1CC(O)CC1C(=O)O (stereo not given) | 11* | -11 | -10 | -4 | 0 | -1 | -2
Clc1ccc(OCCn2ccnc2)cc1Cl | 10* | -5 | 2 | 9 | 0 | -2 | -3
C=CC(C)(C)c1cc2cc3ccoc3cc2oc1=O | 1 | 0 | 2 | -4 | -4 | . | .
C=CCN1C=C2C(=O)C(C)(OC(=O)CCC(=O)OC)C(=O)C=C2C=C1C1CC1 (stereo not given) | 9 | . | -3 | . | 1 | . | .
CCCCNC(=O)C(c1ccc(OCC(=O)OC)c(C(=O)OC)c1)N(CCc1c[nH]c2ccccc12)C(=O)CCCCCN1C(=O)NC(c2ccc(-c3ccccc3)cc2)C(C(=O)OCc2ccccc2)=C1C (stereo not given) | . | . | . | . | 0 | . | .
NS(=O)(=O)c1ccc(CNC(=O)Cn2nc(C(F)F)cc2C(F)F)cc1 | -2 | . | -1 | . | . | . | .
O=C(O)CCCn1cc(NC(=O)c2c(F)cccc2F)cn1 | 2 | 10 | -3 | 1 | 0 | . | .
CC(C)(C)OC(=O)NCCCC[C@H](NC(=O)c1[nH]cnc1C(=O)Nc1ccccc1)C(=O)OC(C)(C)C | 11* | . | 7 | . | 1 | 8 | 8
COC(=O)C1=C(C)NC(C)=C(C(=O)OC)C1c1cn(-c2ccccc2)nc1-c1ccco1 | 14* | -3 | 6 | -9 | 1 | 2 | 3
COc1cc(C2C(C(=O)c3ccc(C)o3)=C(O)C(=O)N2Cc2ccccc2)ccc1O (stereo not given) | 1 | . | 13 | . | 0 | . | .
Cc1ccnc(NC(=O)COC(=O)c2ccc(F)cc2F)n1 | 15* | -7 | -5 | -3 | -1 | -5 | -5
COCCn1cnnc1SCC(=O)Nc1sccc1C(N)=O | 1 | -5 | 1 | 0 | 0 | . | .
CN(C(=O)COc1ccc([N+](=O)[O-])cc1)C1CCS(=O)(=O)C1 (stereo not given) | -2 | -7 | -5 | -1 | -1 | . | .
CCC(=O)Nc1cccc(-n2nnnc2SCC(=O)c2ccc(C)c(C)c2)c1 | 13* | -2 | 0 | -6 | 1 | 2 | 1
O=C(Nc1ccc(O)cc1)C1CCCO1 (stereo not given) | 11* | 3 | -4 | 0 | -2 | -2 | -4
Cc1ccc(S(=O)(=O)N2CCN(S(=O)(=O)c3c(C)n[nH]c3C)CC2)cc1C | 16* | . | 2 | . | . | 3 | 2
